Screening results: PubChem BioAssay, Sanford-Burnham Center for Chemical Genomics
A selection: hits, their analogues and other compounds. The true share with any hit is near 1.8%.
DNMT1 block = DNMT1 (human) enzyme inhibition; AID 588458; DNMT1 molecular beacon, Hinp1I cleavage, fluorescence; 360,000 tested, 0.83% active; P26358; inhibition (reported as % activation of signal), % at 10 µM; in the data active = inhibition above about 50%
STEP block = inhibitors of human striatal-enriched phosphatase STEP; P54829; recombinant STEP, OMFP fluorogenic substrate, fluorescence; inhibition, % at 20 µM; 360,000 tested, 0.25% active;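 active = inhibition at 20 µM, scaled per plate between control wells, above about 37%, limit read from the data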
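System: STEP (striatal-enriched tyrosine phosphatase) enzyme, cell-free; medium: Bis-Tris pH 6.0 buffer with DTT, detergent; dosing: 20 µM, 1% DMSO; times: reaction 20 min, ambient temperature; detection: fluorescence, 480/540 nm; read-out basis: normalized % inhibition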
LMPTP block = blocks human LMPTP phosphatase | P24666 | recombinant LMPTP-A, OMFP fluorogenic substrate, fluorescence intensity | inhibition, % at 20 µM | 360,000 tested, 0.22% active | AID 651560;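 active = compounds that cut the enzyme signal by at least half of the control window in the single-dose screen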
Target sequence (P24666 whole entry, looked up): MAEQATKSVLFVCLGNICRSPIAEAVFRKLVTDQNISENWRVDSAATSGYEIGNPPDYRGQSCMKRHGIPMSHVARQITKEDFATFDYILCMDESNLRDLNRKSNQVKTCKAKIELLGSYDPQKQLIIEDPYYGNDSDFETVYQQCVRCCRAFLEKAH
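Assay system: LMPTP-A, protein tyrosine phosphatase of low molecular weight / Medium: pH 6.0 Bis-Tris buffer with DTT and Triton X-100 / Schedule: 50 min enzyme reaction at room temperature, protected from light / Measured by: endpoint fluorescence intensity from OMFP dephosphorylation / Read-out basis: % inhibition relative to no-enzyme and uninhibited control wells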
Scp-1 inhibitor = blocks human Scp-1 phosphatase activity; inhibition, % at 20 µM; 340,000 tested, 0.88% active; Recombinant Scp1, phosphopeptide, malachite green phosphate absorbance;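 active = inhibition above about 50% at 20 µM, limit read from the data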
Target sequence (Q9GZU7 76-261 limits assumed): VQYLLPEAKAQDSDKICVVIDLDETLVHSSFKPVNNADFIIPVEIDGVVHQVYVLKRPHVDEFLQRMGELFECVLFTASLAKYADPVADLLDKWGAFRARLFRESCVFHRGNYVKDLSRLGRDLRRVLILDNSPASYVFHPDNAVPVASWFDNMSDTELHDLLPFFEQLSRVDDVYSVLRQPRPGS
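Test system: SCP-1 phosphatase catalytic domain, residues 76-261; measured by: colorimetric phosphate reagent with accelerator and stabiliser, absorbance at 630 nm; timing: enzyme reaction 45 min at room temperature, colour 5 min, stabilisation 30 min; also added: Phosphorylated 17-residue peptide substrate; compound dosing: one concentration, 20 µM, with 1.0% DMSO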
SUMO1 PPI mod = modulators of human SUMO1-mediated protein-protein interactions; P63165; SUMO1 binding to a labelled peptide, TR-FRET, 1 h; inhibition, % at 20 µM; 360,000 tested, 0.33% active; AID 602429; in the data active = inhibition above about 37%
Target sequence (P63165 whole entry, looked up): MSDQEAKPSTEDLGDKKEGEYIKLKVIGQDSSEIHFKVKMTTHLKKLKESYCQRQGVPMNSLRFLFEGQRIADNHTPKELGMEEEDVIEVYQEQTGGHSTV
Scp1 confirm = confirmation of human Scp-1 phosphatase inhibitors; shares compounds with Scp-1 inhibitor; recombinant SCP-1 catalytic domain, phosphate release, malachite green absorbance; inhibition, % at 20 µM; 2,500 tested, 61% active; AID 540281
MG interference = colorimetric interference in Scp-1 counter-screen; shares compounds with Scp-1 inhibitor; Colorimetric interference counterscreen, malachite green absorbance 630 nm; apparent inhibition (interference), % at 20 µM; 2,500 tested, under 10 active; AID 540313;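 note: compounds added after enzyme reaction finished so only phosphate colour detection is probed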
Scp1 DSF = validation of human Scp-1 inhibitors by thermal shift binding | shares compounds with Scp-1 inhibitor | Recombinant SCP1, Sypro Orange thermal shift Tm | thermal shift relative to vanadate control, % at 40 µM | 1,500 tested, 25% active | AID 540329;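 active = substances whose mean melting-temperature shift, as a percentage of the reference inhibitor's shift, reaches about 5.3%, limit read from the data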
A number is an active result; - = inactive; . = not tested or not shown; ! = not active in a repeat.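 Rule for the calls, unless noted: active = inhibition of at least 30% at 20 µM; inactive = the rest.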

SMILES	DNMT1 block	STEP block	LMPTP block	Scp-1 inhibitor	SUMO1 PPI mod	Scp1 confirm	MG interference	others
C[C@@H]1CN([C@@H](C)CO)C(=O)c2cccc(NS(=O)(=O)c3cccs3)c2O[C@H]1CN(C)Cc1ccc(C(F)(F)F)cc1	-	-	-	-	-	.	.
CCOc1ccccc1NS(=O)(=O)c1ccc2c(c1)N(C)CCO2	-	-	-	-	-	.	.
Cc1ccc(C(=O)N/C(=C\c2ccco2)C(=O)NCCN2CCOCC2)cc1	-	-	-	75	-	-	-
COc1cc2[nH]c(C(=O)Nc3ccc(F)cc3)cc2c(OC)c1OC	-	-	-	.	-	.	.
Cc1cccc(-n2nc(C)c3c(C(=O)O)cc(-c4cccs4)nc32)c1	-	-	-	-	-	.	.
Nc1ncnc2c1ncn2[C@@H]1O[C@H](CNS(=O)(=O)c2cc(S(=O)(=O)c3ccccc3)cs2)[C@@H](O)[C@H]1O	-	-	-	-	-	.	.
O=C(NCCCC1CCCC1)C1CCC(=O)N(Cc2cccc(C(F)(F)F)c2)C1 (configuration not stated)	-	-	-	-	-	.	.
CC1CCCC(C)N1C(=O)COC(=O)c1cccnc1Cl (configuration not stated)	-	-	-	-	-	.	.
N#Cc1ccc(OCC(=O)Nc2cccc(S(=O)(=O)NC3=NCCCCC3)c2)cc1	-	-	-	97	-	50	-	Scp1 DSF=-
Cc1cc(=O)oc2cc(NC(=S)NNC(=O)c3c(Cl)cnn3C)ccc12	-	-	-	70	-	67	-	Scp1 DSF=-
N#Cc1c(N2CCCCC2)nc(N)c2c(N)nc3c(c12)CC(CCl)O3 (configuration not stated)	-	-	-	-	-	.	.
Cc1cccc(NC(=O)CSc2nc3[nH]c(=O)cc(O)c3s2)c1	-	-	-	61	-	37	-	Scp1 DSF=14
O=C(Nc1nc2ccccc2s1)c1cc(-c2ccco2)nc2ccccc12	-	-	-	-	-	.	.
COc1ccccc1/C=N\NC(=O)c1ccc(COc2ccc(C)c(C)c2)o1	-	-	-	-	-	.	.
CS(=O)(=O)c1ccc(Nc2nc(C(N)c3ccccc3Cl)cs2)cc1 (configuration not stated)	-	-	-	.	-	.	.
O=C(O)Cc1ccc(NC(=O)c2ccc3c(c2)C(=O)N(Cc2ccco2)C3=O)cc1	-	-	-	69	-	58	-	Scp1 DSF=6.8
COc1cc(/C=C2\C(=N)N3N=C(S(C)(=O)=O)SC3=NC2=O)ccc1OCCOc1ccc(C)cc1	-	-	-	67	-	36	-	Scp1 DSF=9.7
C[C@@H](NC(=O)c1[nH]cnc1C(=O)Nc1cccc(Cl)c1)c1ccccc1	-	-	-	-	-	.	.
O=C(Cc1cccc(NC(=O)C2CCCN(C(=O)CCc3ccccc3)C2)c1)Nc1cccc(C(=O)N2CCCC2)c1 (configuration not stated)	-	-	-	-	-	.	.
CC(=O)Nc1c(C(=O)O)ccc(C)c1OCc1ccccc1	-	-	-	-	-	.	.
O=[N+]([O-])c1ccc2nc(-c3ccccc3)n(OCc3ccc(Cl)cc3)c2c1	-	-	-	59	-	51	-	Scp1 DSF=6.2
O=C(COC(=O)/C=C/c1ccco1)Nc1ccccc1	-	-	-	-	-	.	.
CNC(=O)C(=O)Nc1ccc2c(c1)N(S(=O)(=O)c1cccs1)CCC2	-	-	-	54	-	-	-
CC1CCCC(NC(=O)C2CCN(S(=O)(=O)c3cccc4nonc34)CC2)C1C (configuration not stated)	-	-	-	69.0	-	-	-
N#CC1(NC(=O)COc2ccccc2[N+](=O)[O-])CCCCC1	-	-	-	52	-	73	-	Scp1 DSF=-
SMILES	DNMT1 block	STEP block	LMPTP block	Scp-1 inhibitor	SUMO1 PPI mod	Scp1 confirm	MG interference	others
O=C(CSc1nnc2ccccn12)NC(=O)c1ccccc1Cl	-	-	-	66	-	51	-	Scp1 DSF=-
O=C(Nc1ccc2c(c1)OCCO2)C1CCCN1S(=O)(=O)c1cccc2cccnc12 (configuration not stated)	-	-	-	57	-	-	-
FC(F)(F)c1ccccc1Cc1c(-c2ccc(Cl)cc2)nc2c3ccccc3ccn12	.	.	-	.	-	.	.
Cc1ccc(CC(=O)Nc2cc(C)on2)cc1	-	-	-	-	-	.	.
COc1cc(/C=C2\C(=N)N3N=C(S(C)(=O)=O)SC3=NC2=O)ccc1OC(=O)c1ccco1	-	-	-	52	-	68	-	Scp1 DSF=11
CC(=O)Nc1ccc(N=Cc2nc(-c3ccc(C)cc3)oc2O)cc1	-	-	-	76	-	-	-
O=S(=O)(c1cccc2cnccc12)N1CCNCC1	-	-	-	60	-	-	-
Oc1ccc(C[C@H]2CNC(=S)N2CC2CCCN2C[C@H](Cc2ccc(O)cc2)N2C[C@H](Cc3ccccc3)N(CC3CCCCC3)C2=S)cc1 (some centres not stated)	-	-	-	50	-	-	-
CCC1SC2=NC(C)=C(C(=O)OCCOC)C(/C=C/c3ccccc3OC)N2C1=O (configuration not stated)	-	-	-	58.5	-	-	-
O=C(NCCCN1CCCC1=O)Nc1ccccc1Cl	-	-	-	-	-	.	.
Cc1cccc(C(=O)Oc2ccc(/C=N/NC(=O)c3cc(O)cc(O)c3)cc2)c1	69	63	-	53	-	60	-	Scp1 DSF=-
CC(NC(=O)COc1cc(=O)n(C)c2ccccc12)c1ccc2c(c1)OCCO2 (configuration not stated)	-	-	-	-	-	-	-
Cc1ccc(-n2ccnc2SCC(=O)c2c(N)n(C3CC3)c(=O)[nH]c2=O)cc1C	-	-	-	-	-	.	.
O=C(O)CSc1c2c(nc3cc(C(=O)Nc4ccc(F)c(Cl)c4)ccc13)CCCC2	-	-	-	52	-	83	-	Scp1 DSF=-
CCCc1ccc(C(=O)NNC(=O)c2ccc(Br)cc2)cc1	-	-	-	94	-	81	-	Scp1 DSF=-
O=C(CSc1nc(-c2ccccc2)nc2ccc(F)cc12)Nc1cccc(C(=O)O)c1	-	-	63	67	-	60	-	Scp1 DSF=-
Cc1cc(C(=O)N/N=C/c2ccc(-c3ccccc3Cl)o2)n[nH]1	-	-	-	60	-	58	-	Scp1 DSF=-
COc1cccc(-c2cc(C(F)(F)F)nc(-n3cc(C)cn3)n2)c1	-	-	-	55	-	-	-
Cc1cccc(CNC(=O)c2sc(=O)n(Cc3ccc(S(C)(=O)=O)cc3)c2C)c1	-	-	-	.	-	.	.
Cc1ccc(C(=O)N[C@H](C(=O)OCc2nnc(-c3ccccc3)o2)C(C)C)cc1	-	-	-	-	-	.	.
COc1ccccc1NC(=O)C1CCN(C(=O)C2CC(=O)N(c3ccc(C)cc3)C2)CC1 (configuration not stated)	-	-	-	-	-	.	.
CCCCCC1NC(=O)NC1CCCCCC(=O)O (configuration not stated)	-	-	-	-	-	.	.
Cc1ccc(CN2C(=O)C(CC(C)C)Nc3ncnc(N4CCCCC4)c32)cc1 (configuration not stated)	-	-	-	.	-	.	.
